Series [1] is classed as in vivo, human. An outline of the steps: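 Eight healthy men (21–65 y) taking no medicines or vitamins, randomized 1:1, double-blind crossover. After a ≥10 h fast, seated subjects swallowed 500 mg test formulation or 500 mg control (150 mg AA + 350 mg starch) with 240 mL water. Heparinized blood sampled 0.25–24 h post dose, spun 3500 rpm, 4 °C, 10 min; plasma at −20 °C, AA by HPLC; mean ± SD.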

Series [2] is described as follows: Particle size and ζ-potential by dynamic light scattering. The conditions noted are these: 25 °C. It counts as physicochemical. An outline of the steps: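 Test-compound-loaded fiber-reinforced phospholipid vesicles were diluted 10-fold in distilled water to avoid scattering artefacts. Size and ζ-potential were then measured by dynamic light scattering on a Zetasizer Nano ZS at 25 °C, with intensity read at a scattering angle of 90.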

Where [3] appears, read: male, human, plasma, po, 150 mg.
Where [4] appears, read: plasma vitamin C, single oral dose 500 mg (150 mg AA), fasting, mean ± SD.

Where two headings read alike, the source gives them in different places.

As for `O=C1O[C@H]([C@@H](O)CO)C(O)=C1O` [AA, L-ascorbic acid], in series [1] (setting [3]), the highest level (Cmax) was 12300 ± 3800 ng/mL, the half-life was 3.14 ± 2.01 h and the k el was 8.61e-05 s⁻¹. Moreover, in series [1] (setting [4]), the “AUC0–t” value is 9.38 ± 4.91 mg·h/dL, the “AUC0–∞” value is given as 9.66 ± 5.02 mg·h/dL and the Tmax is 3.56 ± 0.62 h. For the same compound, in series [1] (single oral dose), the AUC is reported as 9.66 mg/dL and the “AUC0–t” value is reported as 9.38 mg/dL. The compound further showed a ζ-potential in series [2] of −20 to 10 mV.

As usually defined, the Cmax is the highest concentration seen after dosing. Broadly, the half-life is how long it takes for the measured level to halve. Low values mean rapid decline, high ones slow decline. Broadly, the Tmax is the time at which the peak concentration occurs.

The record behind these values is paper PMC7931380 (ACS Omega, 2021).
